The source of these data is ChEMBL document CHEMBL1155640, “Guaiane dimers and germacranolide from Artemisia caruifolia” (J Nat Prod, 2000).

The source made the active and inactive calls. The calls are words filed in the database; no cut-off is given here.

For experiment [1], the target named is Protease (Human immunodeficiency virus 1) (UniProt Q9YQ12). The experiment is described as follows: Inhibition of HIV1 protease at 100 ug/mL. The method, boiled down:
(§1)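 Commercial HIV protease assay kit, with inhibition calculated by a previously reported method. Compounds were screened at 100 µg/mL. IC50 was taken from concentration-dependent inhibition. Acetyl pepstatin served as positive control.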

Experiment [2] relates to Human immunodeficiency virus 1. The experiment is described as follows: Antiviral activity against HIV1 in human MT4 cells assessed as inhibition of viral-induced cytopathic effect at 500 ug/mL. Type of experiment: functional, organism-based.
Experiment [3] concerns the target Protease (Human immunodeficiency virus 1, UniProt Q9YQ12). The experiment is described as follows: Inhibition of HIV1 protease. The method, boiled down: as §1
Experiment [4] concerns Human immunodeficiency virus 1. Description: Antiviral activity against HIV1 in human MT4 cells assessed as inhibition of viral-induced cytopathic effect at 250 ug/mL. Type of experiment: functional, organism-based. (Protection from cytopathic effect is a common read-out in antiviral testing.)

Protease (Human immunodeficiency virus 1), sequence (Q9YQ12 as listed by the source): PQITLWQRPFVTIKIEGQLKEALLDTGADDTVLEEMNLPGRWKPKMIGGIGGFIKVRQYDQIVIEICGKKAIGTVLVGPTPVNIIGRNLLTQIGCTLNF
Protease, sequence (Q9YQ12 whole entry): as the sequence (Q9YQ12 as listed by the source) above

The term inhibition denotes the drop in the measured response relative to a control, in per cent. A high value points to a strong effect. The molecule `C/C1=C/[C@H]2OC(=O)[C@H](C)[C@H]2CC[C@]2(C)O[C@H]1C[C@H]2O` returned an inhibition in experiment [1] of 22%.
In turn, `C=C1[C@@H](O)[C@@H]2[C@H]3[C@H](C(C)=C4[C@H]5OC(=O)[C@@H](C)[C@@H]5CC[C@](C)(O)[C@@H]43)[C@@]13[C@@H]2[C@@](C)(O)CC[C@H]1[C@H](C)C(=O)O[C@@H]13` had an inhibition in experiment [1] of 22%.
In experiment [1], `CC1=C2[C@H]3OC(=O)[C@@H](C)[C@@H]3CC[C@](C)(O)[C@@H]2[C@H]2[C@H]3C[C@]4(C)O[C@@]5(C)CC[C@H]6[C@H](C)C(=O)O[C@@H]6[C@@]4([C@@H]35)[C@@H]12` came in with an inhibition of 22%.
As usually defined, the IC50 is the midpoint of a concentration-inhibition curve. Lower therefore signals greater potency in that assay. Turning to `CC1=C2[C@H]3OC(=O)[C@@H](C)[C@@H]3CC[C@](C)(O)[C@@H]2[C@H]2[C@H]3C(=O)[C@H](C)[C@]4([C@@H]3[C@@](C)(O)CC[C@H]3[C@H](C)C(=O)O[C@@H]34)[C@@H]12` [CARUIFOLIN B], in experiment [2], the outcome was Active. The molecule further gave an inhibition in experiment [1] of 22%. The molecule also had an IC50 in experiment [3] of 293 µM.
In experiment [1], `CC1=C2[C@H]3OC(=O)[C@H](C)[C@@H]3CC[C@@](C)(O)[C@@H]2[C@H]2[C@H]3C[C@]4(C)O[C@@]5(C)CC[C@H]6[C@H](C)C(=O)O[C@@H]6[C@@]4([C@@H]35)[C@@H]12` gave an inhibition of 22%.
With `CC1=C2[C@H]3OC(=O)[C@@H](C)[C@@H]3CC[C@](C)(O)[C@@H]2[C@H]2[C@@H]3[C@@H]4[C@]5([C@H]6OC(=O)[C@@H](C)[C@@H]6CC[C@]4(C)O[C@@]5(C)[C@H]3O)[C@@H]12`, in experiment [1], the inhibition was 22%.
For the molecule `CC1=C[C@H]2[C@H]3[C@H](C(C)=C4[C@H]5OC(=O)[C@@H](C)[C@@H]5CC[C@](C)(O)[C@@H]43)[C@@]13[C@@H]2[C@@](C)(O)CC[C@H]1[C@H](C)C(=O)O[C@@H]13`, the inhibition in experiment [1] was determined as 22%. Moreover, in experiment [4], the result was Active.
Consider `C[C@@H]1C(=O)O[C@@H]2C3=C([C@H]4C(=O)[C@]3(C)[C@@H]3[C@H](O)C5=C([C@H]6OC(=O)[C@@H](C)[C@@H]6CC[C@]5(C)O)[C@@]43C)[C@@](C)(O)CC[C@@H]12`, for which the inhibition in experiment [1] is 22%.
